Source: ChEMBL document CHEMBL1152768, “4-Benzyloxy-gamma-sultone derivatives: discovery of a novel family of non-nucleoside inhibitors of human cytomegalovirus and varicella zoster virus” (J Med Chem, 2009)

System: not listed separately
Experiment: Cytotoxicity against human HEL cells assessed as reduction of growth after 3 days
Type: cell-based
Conditions: not given
Procedure, shortened: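 HEL cells were seeded at 5 × 10³ cells/well and grown 24 h before compound was added at different concentrations. After 3 days at 37 °C, cells were counted with a Coulter counter. CC50, the concentration halving growth relative to untreated controls, was read from plots of cell number (% of control) against concentration.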

Structure (SMILES) | CC50 at 72 h [µM]
CCC1(Cc2ccccc2)OS(=O)(=O)C=C1NCc1ccccc1 (stereo unspecified) | 92
CCC1(Cc2ccccc2)OS(=O)(=O)CC1=O (stereo unspecified) | 200
CCC1(CC)OS(=O)(=O)C=C1OCc1ccccc1 | 200
CCC1(Cc2ccccc2)OS(=O)(=O)C=C1OC (racemic) | > 200
CCC1(Cc2ccccc2)OS(=O)(=O)C=C1OCC=C(C)C (racemic) | 112
CCC1(Cc2ccccc2)OS(=O)(=O)C=C1OCC#N (racemic) | > 200
CCC1(Cc2ccccc2)OS(=O)(=O)C=C1OCC1CCCCC1 (racemic) | > 200
CC(C)CC1(Cc2ccccc2)OS(=O)(=O)C=C1OCc1ccccc1 (racemic) | 102
CC1(C(c2ccccc2)c2ccccc2)OS(=O)(=O)C=C1OCc1ccccc1 (racemic) | 200
CCCC1(Cc2ccccc2)OS(=O)(=O)C=C1OCc1ccccc1 (racemic) | 200
CC(C)C1(Cc2ccccc2)OS(=O)(=O)C=C1OCc1ccccc1 (racemic) | 200
O=S1(=O)C=C(OCc2ccccc2)C2(CCc3ccccc3C2)O1 (racemic) | 131
CC1(Cc2ccccc2)OS(=O)(=O)C=C1OCc1ccccc1 (racemic) | 68
C=CCOC1=CS(=O)(=O)OC1(CC)Cc1ccccc1 (racemic) | > 200
CCC1(Cc2ccccc2)OS(=O)(=O)C=C1OCC(=O)OC (racemic) | > 200
CCC1(Cc2ccccc2)OS(=O)(=O)C=C1OCCCc1ccccc1 (racemic) | 133
CCC1(Cc2ccccc2)OS(=O)(=O)C=C1OC(c1ccccc1)c1ccccc1 (racemic) | > 200
O=c1[nH]c(=O)n([C@H]2C[C@H](O)[C@@H](CO)O2)cc1/C=C/Br [BRIVUDINE] | 600

System: Human alphaherpesvirus 3
Experiment: Antiviral activity against thymidine kinase deficient Varicella zoster virus 07/1 infected in human HEL cells assessed reduction in viral plaque formation
Type: functional, organism-based
Conditions: Human alphaherpesvirus 3, HEL
Procedure, shortened: (§1)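 Confluent HEL cell monolayers were inoculated with VZV at 20 PFU per well. Residual virus was removed after 2 h, and compound was added at varying concentrations, in duplicate.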

Structure (SMILES) | EC50 [µM]
CCC1(Cc2ccccc2)OS(=O)(=O)C=C1NCc1ccccc1 (stereo unspecified) | 32
CCC1(Cc2ccccc2)OS(=O)(=O)CC1=O (stereo unspecified) | 10.5
CCC1(CC)OS(=O)(=O)C=C1OCc1ccccc1 | 155
CCC1(Cc2ccccc2)OS(=O)(=O)C=C1OC (racemic) | 285
CCC1(Cc2ccccc2)OS(=O)(=O)C=C1OCC=C(C)C (racemic) | 52
CCC1(Cc2ccccc2)OS(=O)(=O)C=C1OCC#N (racemic) | 199
CCC1(Cc2ccccc2)OS(=O)(=O)C=C1OCC1CCCCC1 (racemic) | 7
CC(C)CC1(Cc2ccccc2)OS(=O)(=O)C=C1OCc1ccccc1 (racemic) | > 80
CC1(C(c2ccccc2)c2ccccc2)OS(=O)(=O)C=C1OCc1ccccc1 (racemic) | > 80
CCCC1(Cc2ccccc2)OS(=O)(=O)C=C1OCc1ccccc1 (racemic) | > 400
CC(C)C1(Cc2ccccc2)OS(=O)(=O)C=C1OCc1ccccc1 (racemic) | > 16
O=S1(=O)C=C(OCc2ccccc2)C2(CCc3ccccc3C2)O1 (racemic) | > 16
CC1(Cc2ccccc2)OS(=O)(=O)C=C1OCc1ccccc1 (racemic) | > 400
C=CCOC1=CS(=O)(=O)OC1(CC)Cc1ccccc1 (racemic) | > 16
CCC1(Cc2ccccc2)OS(=O)(=O)C=C1OCC(=O)OC (racemic) | > 400
CCC1(Cc2ccccc2)OS(=O)(=O)C=C1OCCCc1ccccc1 (racemic) | 6.5
CCC1(Cc2ccccc2)OS(=O)(=O)C=C1OC(c1ccccc1)c1ccccc1 (racemic) | > 80
O=c1[nH]c(=O)n([C@H]2C[C@H](O)[C@@H](CO)O2)cc1/C=C/Br [BRIVUDINE] | 140

System: Human alphaherpesvirus 3
Experiment: Antiviral activity against thymidine kinase expressing Varicella zoster virus Oka infected in human HEL cells assessed reduction in viral plaque formation
Type: functional, organism-based
Conditions: Human alphaherpesvirus 3, Oka
Procedure, shortened: as §1

Structure (SMILES) | EC50 [µM]
CCC1(Cc2ccccc2)OS(=O)(=O)C=C1NCc1ccccc1 (stereo unspecified) | 37
CCC1(Cc2ccccc2)OS(=O)(=O)CC1=O (stereo unspecified) | 10
CCC1(CC)OS(=O)(=O)C=C1OCc1ccccc1 | 175
CCC1(Cc2ccccc2)OS(=O)(=O)C=C1OC (racemic) | 168
CCC1(Cc2ccccc2)OS(=O)(=O)C=C1OCC=C(C)C (racemic) | 59
CCC1(Cc2ccccc2)OS(=O)(=O)C=C1OCC#N (racemic) | 199
CCC1(Cc2ccccc2)OS(=O)(=O)C=C1OCC1CCCCC1 (racemic) | 20
CC(C)CC1(Cc2ccccc2)OS(=O)(=O)C=C1OCc1ccccc1 (racemic) | > 80
CC1(C(c2ccccc2)c2ccccc2)OS(=O)(=O)C=C1OCc1ccccc1 (racemic) | > 80
CCCC1(Cc2ccccc2)OS(=O)(=O)C=C1OCc1ccccc1 (racemic) | > 80
CC(C)C1(Cc2ccccc2)OS(=O)(=O)C=C1OCc1ccccc1 (racemic) | > 80
O=S1(=O)C=C(OCc2ccccc2)C2(CCc3ccccc3C2)O1 (racemic) | 80
CC1(Cc2ccccc2)OS(=O)(=O)C=C1OCc1ccccc1 (racemic) | 306
C=CCOC1=CS(=O)(=O)OC1(CC)Cc1ccccc1 (racemic) | > 16
CCC1(Cc2ccccc2)OS(=O)(=O)C=C1OCC(=O)OC (racemic) | > 400
CCC1(Cc2ccccc2)OS(=O)(=O)C=C1OCCCc1ccccc1 (racemic) | > 3.2
CCC1(Cc2ccccc2)OS(=O)(=O)C=C1OC(c1ccccc1)c1ccccc1 (racemic) | > 80
O=c1[nH]c(=O)n([C@H]2C[C@H](O)[C@@H](CO)O2)cc1/C=C/Br [BRIVUDINE] | 0.015

System: Human betaherpesvirus 5
Experiment: Antiviral activity against HCMV Davis infected in human HEL cells assessed inhibition of virus-induced cytopathicity after 7 days postinfection
Type: functional, organism-based
Conditions: Human betaherpesvirus 5, Davis, 168 h
Procedure, shortened: (§2)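 HEL fibroblasts were infected at 100 PFU. After 2 h, residual virus was removed and medium with test compound was added at several concentrations, in duplicate. Cells were incubated 7 days at 37 °C, fixed with ethanol and stained with Giemsa.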

Structure (SMILES) | EC50 [µM]
CCC1(Cc2ccccc2)OS(=O)(=O)C=C1NCc1ccccc1 (stereo unspecified) | > 80
CCC1(Cc2ccccc2)OS(=O)(=O)CC1=O (stereo unspecified) | 400
CCC1(CC)OS(=O)(=O)C=C1OCc1ccccc1 | 234
CCC1(Cc2ccccc2)OS(=O)(=O)C=C1OC (racemic) | > 400
CCC1(Cc2ccccc2)OS(=O)(=O)C=C1OCC=C(C)C (racemic) | > 80
CCC1(Cc2ccccc2)OS(=O)(=O)C=C1OCC#N (racemic) | 235
CCC1(Cc2ccccc2)OS(=O)(=O)C=C1OCC1CCCCC1 (racemic) | > 200
CC(C)CC1(Cc2ccccc2)OS(=O)(=O)C=C1OCc1ccccc1 (racemic) | > 400
CC1(C(c2ccccc2)c2ccccc2)OS(=O)(=O)C=C1OCc1ccccc1 (racemic) | > 400
CCCC1(Cc2ccccc2)OS(=O)(=O)C=C1OCc1ccccc1 (racemic) | > 400
CC(C)C1(Cc2ccccc2)OS(=O)(=O)C=C1OCc1ccccc1 (racemic) | > 400
O=S1(=O)C=C(OCc2ccccc2)C2(CCc3ccccc3C2)O1 (racemic) | > 80
CC1(Cc2ccccc2)OS(=O)(=O)C=C1OCc1ccccc1 (racemic) | > 200
C=CCOC1=CS(=O)(=O)OC1(CC)Cc1ccccc1 (racemic) | > 400
CCC1(Cc2ccccc2)OS(=O)(=O)C=C1OCC(=O)OC (racemic) | > 400
CCC1(Cc2ccccc2)OS(=O)(=O)C=C1OCCCc1ccccc1 (racemic) | 8.7
CCC1(Cc2ccccc2)OS(=O)(=O)C=C1OC(c1ccccc1)c1ccccc1 (racemic) | > 400

System: Human betaherpesvirus 5
Experiment: Antiviral activity against HCMV AD169 infected in human HEL cells assessed inhibition of virus-induced cytopathicity after 7 days postinfection
Type: functional, organism-based
Conditions: Human betaherpesvirus 5, AD169, HEL, 168 h
Procedure, shortened: as §2

Structure (SMILES) | EC50 [µM]
CCC1(Cc2ccccc2)OS(=O)(=O)C=C1NCc1ccccc1 (stereo unspecified) | > 80
CCC1(Cc2ccccc2)OS(=O)(=O)CC1=O (stereo unspecified) | > 400
CCC1(CC)OS(=O)(=O)C=C1OCc1ccccc1 | > 400
CCC1(Cc2ccccc2)OS(=O)(=O)C=C1OC (racemic) | > 400
CCC1(Cc2ccccc2)OS(=O)(=O)C=C1OCC=C(C)C (racemic) | > 80
CCC1(Cc2ccccc2)OS(=O)(=O)C=C1OCC#N (racemic) | > 80
CCC1(Cc2ccccc2)OS(=O)(=O)C=C1OCC1CCCCC1 (racemic) | > 200
CC(C)CC1(Cc2ccccc2)OS(=O)(=O)C=C1OCc1ccccc1 (racemic) | > 400
CC1(C(c2ccccc2)c2ccccc2)OS(=O)(=O)C=C1OCc1ccccc1 (racemic) | > 80
CCCC1(Cc2ccccc2)OS(=O)(=O)C=C1OCc1ccccc1 (racemic) | > 400
CC(C)C1(Cc2ccccc2)OS(=O)(=O)C=C1OCc1ccccc1 (racemic) | > 400
O=S1(=O)C=C(OCc2ccccc2)C2(CCc3ccccc3C2)O1 (racemic) | > 400
CC1(Cc2ccccc2)OS(=O)(=O)C=C1OCc1ccccc1 (racemic) | > 200
C=CCOC1=CS(=O)(=O)OC1(CC)Cc1ccccc1 (racemic) | > 400
CCC1(Cc2ccccc2)OS(=O)(=O)C=C1OCC(=O)OC (racemic) | > 400
CCC1(Cc2ccccc2)OS(=O)(=O)C=C1OCCCc1ccccc1 (racemic) | 9
CCC1(Cc2ccccc2)OS(=O)(=O)C=C1OC(c1ccccc1)c1ccccc1 (racemic) | > 400

System: not listed separately
Experiment: Cytotoxicity against human HEL cells assessed as morphological alteration after 3 days
Type: cell-based
Conditions: not given
Procedure, shortened: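 HEL cultures were examined under the microscope. MCC was recorded as the compound concentration causing a microscopically detectable alteration of normal cell morphology.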

Structure (SMILES) | MCC at 72 h [µM]
CCC1(Cc2ccccc2)OS(=O)(=O)C=C1NCc1ccccc1 (stereo unspecified) | ≥ 80
CCC1(Cc2ccccc2)OS(=O)(=O)CC1=O (stereo unspecified) | > 100
CCC1(CC)OS(=O)(=O)C=C1OCc1ccccc1 | > 400
CCC1(Cc2ccccc2)OS(=O)(=O)C=C1OC (racemic) | > 400
CCC1(Cc2ccccc2)OS(=O)(=O)C=C1OCC=C(C)C (racemic) | 400
CCC1(Cc2ccccc2)OS(=O)(=O)C=C1OCC#N (racemic) | > 400
CCC1(Cc2ccccc2)OS(=O)(=O)C=C1OCC1CCCCC1 (racemic) | ≥ 200
CC(C)CC1(Cc2ccccc2)OS(=O)(=O)C=C1OCc1ccccc1 (racemic) | ≥ 80
CC1(C(c2ccccc2)c2ccccc2)OS(=O)(=O)C=C1OCc1ccccc1 (racemic) | ≥ 400
CCCC1(Cc2ccccc2)OS(=O)(=O)C=C1OCc1ccccc1 (racemic) | ≥ 400
CC(C)C1(Cc2ccccc2)OS(=O)(=O)C=C1OCc1ccccc1 (racemic) | ≥ 80
O=S1(=O)C=C(OCc2ccccc2)C2(CCc3ccccc3C2)O1 (racemic) | ≥ 80
CC1(Cc2ccccc2)OS(=O)(=O)C=C1OCc1ccccc1 (racemic) | > 400
C=CCOC1=CS(=O)(=O)OC1(CC)Cc1ccccc1 (racemic) | 80
CCC1(Cc2ccccc2)OS(=O)(=O)C=C1OCC(=O)OC (racemic) | > 400
CCC1(Cc2ccccc2)OS(=O)(=O)C=C1OCCCc1ccccc1 (racemic) | ≥ 20
CCC1(Cc2ccccc2)OS(=O)(=O)C=C1OC(c1ccccc1)c1ccccc1 (racemic) | ≥ 80
O=c1[nH]c(=O)n([C@H]2C[C@H](O)[C@@H](CO)O2)cc1/C=C/Br [BRIVUDINE] | > 150
